# The source made the active and inactive calls. No cut-off for these calls is given here.
# Tests used:
# [1] = molecular target: T1, Monoacylglycerol lipase ABHD6 (Mus musculus) (UniProt Q8R2Y0); experiment: Inhibition of ABHD6 in FP-rhodamine-labelled mouse brain membrane at 10 nM preincubated for 30 mins followed by FP-rhodamine labelling measured after 30 mins by gel-based competitive ABPP assay; assay type: tissue-based
# T1 sequence (whole entry): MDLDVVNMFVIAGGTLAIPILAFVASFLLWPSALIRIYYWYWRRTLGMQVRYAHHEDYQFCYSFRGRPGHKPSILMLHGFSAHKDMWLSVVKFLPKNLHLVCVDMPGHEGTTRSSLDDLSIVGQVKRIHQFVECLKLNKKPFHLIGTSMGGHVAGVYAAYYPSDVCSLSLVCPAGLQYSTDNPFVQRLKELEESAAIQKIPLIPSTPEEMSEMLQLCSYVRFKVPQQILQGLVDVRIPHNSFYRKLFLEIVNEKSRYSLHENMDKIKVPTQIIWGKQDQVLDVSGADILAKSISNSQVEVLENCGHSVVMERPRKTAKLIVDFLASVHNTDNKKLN
# Procedure, shortened: (§1)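 Mouse brain membrane proteome (1 mg/mL) preincubated with compound for 30 min at 37 °C, then labelled with FP-rhodamine or HT-01 (1 μM final) for 30 min at 37 °C. Quenched in SDS loading buffer, run on 10% SDS-PAGE and scanned for in-gel fluorescence. Bands assigned by gel migration.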
# [2] = molecular target: T1, Monoacylglycerol lipase ABHD6 (Mus musculus); experiment: Inhibition of ABHD6 in FP-rhodamine-labelled mouse brain membrane at 1 nM preincubated for 30 mins followed by FP-rhodamine labelling measured after 30 mins by gel-based competitive ABPP assay; assay type: tissue-based; procedure, shortened: as §1
# [3] = molecular target: T2, Diacylglycerol lipase-beta (Mus musculus) (UniProt Q91WC9); experiment: Inhibition of FP-rhodamine-labelled recombinant mouse DAGLbeta expressed in HEK293T cells at 1 uM preincubated for 30 mins followed by FP-rhodamine labelling measured after 30 mins by gel-based competitive ABPP assay; assay type: cell-based; settings: HEK-293T
# T2 sequence (whole entry): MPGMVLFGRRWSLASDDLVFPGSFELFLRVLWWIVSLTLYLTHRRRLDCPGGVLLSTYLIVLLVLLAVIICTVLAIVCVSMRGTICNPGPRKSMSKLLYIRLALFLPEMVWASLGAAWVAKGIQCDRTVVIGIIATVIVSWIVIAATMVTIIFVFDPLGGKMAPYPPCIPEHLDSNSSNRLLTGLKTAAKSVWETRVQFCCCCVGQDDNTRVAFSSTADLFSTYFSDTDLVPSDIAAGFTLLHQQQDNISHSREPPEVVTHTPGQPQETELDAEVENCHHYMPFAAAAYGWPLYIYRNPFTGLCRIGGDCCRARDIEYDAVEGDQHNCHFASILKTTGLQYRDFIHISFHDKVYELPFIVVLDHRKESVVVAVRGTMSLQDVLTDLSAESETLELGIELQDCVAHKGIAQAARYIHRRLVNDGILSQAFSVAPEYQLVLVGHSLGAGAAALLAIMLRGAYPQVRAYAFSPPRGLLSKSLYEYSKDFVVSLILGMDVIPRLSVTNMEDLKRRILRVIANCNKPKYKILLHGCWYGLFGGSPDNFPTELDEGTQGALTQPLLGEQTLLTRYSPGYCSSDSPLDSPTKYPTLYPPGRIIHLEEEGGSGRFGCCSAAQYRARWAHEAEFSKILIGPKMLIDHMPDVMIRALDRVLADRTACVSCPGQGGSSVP
# Procedure, shortened: (§2)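 Mouse DAGLβ transiently overexpressed in HEK293T. Lysate diluted to 0.3 mg/mL in 50 mM HEPES pH 7.2, 100 mM NaCl, 5 mM CaCl₂, 0.1% Triton X-100, 10% DMSO. Compound preincubated 30 min at 37 °C, then 1 μM probe for 30 min at 37 °C, SDS-PAGE and in-gel fluorescence.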
# [4] = molecular target: Acyl-protein thioesterase 1 (Mus musculus) (UniProt P97823); experiment: Inhibition of FP-rhodamine-labelled recombinant mouse LYPLA1 at 10 uM preincubated for 30 mins followed by FP-rhodamine labelling measured after 30 mins by gel-based competitive ABPP assay
# Sequence of Acyl-protein thioesterase 1 (Mus musculus) (P97823 whole entry): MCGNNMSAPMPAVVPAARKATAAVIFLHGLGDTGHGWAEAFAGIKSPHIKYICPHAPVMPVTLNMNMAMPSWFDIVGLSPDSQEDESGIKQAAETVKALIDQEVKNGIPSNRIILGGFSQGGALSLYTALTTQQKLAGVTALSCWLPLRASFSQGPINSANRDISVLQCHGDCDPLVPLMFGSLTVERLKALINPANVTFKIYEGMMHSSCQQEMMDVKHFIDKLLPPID
# [5] = molecular target: Acyl-protein thioesterase 2 (Mus musculus) (UniProt Q9WTL7); experiment: Inhibition of FP-rhodamine-labelled recombinant mouse LYPLA2 at 10 uM preincubated for 30 mins followed by FP-rhodamine labelling measured after 30 mins by gel-based competitive ABPP assay
# Sequence of Acyl-protein thioesterase 2 (Mus musculus) (Q9WTL7 whole entry): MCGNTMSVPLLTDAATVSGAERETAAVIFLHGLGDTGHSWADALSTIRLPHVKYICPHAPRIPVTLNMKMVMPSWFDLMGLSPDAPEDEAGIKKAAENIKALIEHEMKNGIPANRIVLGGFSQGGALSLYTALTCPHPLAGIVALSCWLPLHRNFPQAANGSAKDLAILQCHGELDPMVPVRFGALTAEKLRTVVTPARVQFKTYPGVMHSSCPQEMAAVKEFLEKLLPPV
# [6] = molecular target: T3, Fatty-acid amide hydrolase 1 (Mus musculus) (UniProt O08914); experiment: Inhibition of mouse brain FAAH at 10 uM after 30 mins by FP-rhodamine ABPP-based SDS-PAGE analysis relative to control
# T3 sequence (whole entry): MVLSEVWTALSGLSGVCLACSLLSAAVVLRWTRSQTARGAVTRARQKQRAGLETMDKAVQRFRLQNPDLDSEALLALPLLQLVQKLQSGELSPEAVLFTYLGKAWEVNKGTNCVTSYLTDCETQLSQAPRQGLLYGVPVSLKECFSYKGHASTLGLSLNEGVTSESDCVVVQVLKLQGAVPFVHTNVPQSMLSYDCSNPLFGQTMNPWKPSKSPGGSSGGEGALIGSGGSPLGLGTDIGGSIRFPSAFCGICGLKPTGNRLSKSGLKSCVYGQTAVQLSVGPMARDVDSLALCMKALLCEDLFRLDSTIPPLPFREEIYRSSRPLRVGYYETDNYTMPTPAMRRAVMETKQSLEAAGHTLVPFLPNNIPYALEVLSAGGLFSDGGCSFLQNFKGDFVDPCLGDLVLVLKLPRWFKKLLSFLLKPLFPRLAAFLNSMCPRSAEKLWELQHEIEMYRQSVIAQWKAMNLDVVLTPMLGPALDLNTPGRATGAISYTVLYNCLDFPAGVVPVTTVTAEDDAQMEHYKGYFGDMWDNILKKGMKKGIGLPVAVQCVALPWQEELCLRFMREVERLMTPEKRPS
# [7] = molecular target: T2, Diacylglycerol lipase-beta (Mus musculus); experiment: Inhibition of FP-rhodamine-labelled recombinant mouse DAGLbeta expressed in HEK293T cells at 100 nM preincubated for 30 mins followed by FP-rhodamine labelling measured after 30 mins by gel-based competitive ABPP assay; assay type: cell-based; settings: HEK-293T; procedure, shortened: as §2
# [8] = molecular target: T2, Diacylglycerol lipase-beta (Mus musculus); experiment: Inhibition of FP-rhodamine-labelled recombinant mouse DAGLbeta expressed in HEK293T cells at 10 uM preincubated for 30 mins followed by FP-rhodamine labelling measured after 30 mins by gel-based competitive ABPP assay; assay type: cell-based; settings: HEK-293T; procedure, shortened: as §2
# [9] = molecular target: T4, Monoglyceride lipase (Mus musculus) (UniProt O35678); experiment: Inhibition of mouse brain MGLL at 10 uM after 30 mins by FP-rhodamine ABPP-based mass spectrometry relative to control
# T4 sequence (whole entry): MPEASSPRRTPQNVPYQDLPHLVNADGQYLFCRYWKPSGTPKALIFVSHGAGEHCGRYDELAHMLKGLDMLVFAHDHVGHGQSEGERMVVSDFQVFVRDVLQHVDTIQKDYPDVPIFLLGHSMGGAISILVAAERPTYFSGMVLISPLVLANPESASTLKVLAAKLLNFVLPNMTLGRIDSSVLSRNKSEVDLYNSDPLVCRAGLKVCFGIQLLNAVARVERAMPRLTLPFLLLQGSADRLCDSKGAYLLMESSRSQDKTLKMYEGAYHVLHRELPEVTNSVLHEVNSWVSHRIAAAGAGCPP
# [10] = molecular target: T1, Monoacylglycerol lipase ABHD6 (Mus musculus); experiment: Inhibition of ABHD6 in FP-rhodamine-labelled mouse brain membrane at 0.01 uM after 30 mins preincubated for 30 mins followed by HT-01 labelling measured after 30 mins by gel-based competitive ABPP assay; assay type: tissue-based; procedure, shortened: as §1
# [11] = molecular target: T4, Monoglyceride lipase (Mus musculus); experiment: Inhibition of MGLL in FP-rhodamine-labelled mouse brain membrane at 10 uM after 30 mins preincubated for 30 mins followed by HT-01 labelling measured after 30 mins by gel-based competitive ABPP assay; assay type: tissue-based; procedure, shortened: as §1
# [12] = molecular target: T1, Monoacylglycerol lipase ABHD6 (Mus musculus); experiment: Inhibition of ABHD6 in HT-01-labelled mouse Neuro2a cell membrane at 0.003 to 0.6 uM preincubated for 30 mins followed by HT-01 labelling measured after 30 mins by gel-based competitive ABPP assay
# Procedure, shortened: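 Neuro2A membrane proteome (1 mg/mL) preincubated with compound for 30 min at 37 °C, then labelled with HT-01 (1 μM, 30 min, 37 °C). SDS-PAGE and in-gel fluorescence scanning, with activity taken from integrated band intensity.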
# [13] = molecular target: T1, Monoacylglycerol lipase ABHD6 (Mus musculus); experiment: Inhibition of ABHD6 in FP-rhodamine-labelled mouse brain membrane at 10 to 0.0032 uM preincubated for 30 mins followed by FP-rhodamine labelling measured after 30 mins by gel-based competitive ABPP assay; assay type: tissue-based; procedure, shortened: as §1
# [14] = molecular target: T1, Monoacylglycerol lipase ABHD6 (Mus musculus); experiment: Inhibition of ABHD6 in azide-rhodamine-labelled mouse Neuro2a cell membrane at 0.01 to 0.6 uM preincubated for 1 hr followed by azide-rhodamine labelling by SDS-PAGE-based in-gel fluorescence scanning assay
# Procedure, shortened: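 Live Neuro2A cells (DMEM, 10% FBS) treated with compound for 1 hr at 37 °C, then lysed. The membrane proteome was conjugated to azide-rhodamine by click chemistry, resolved by SDS-PAGE and scanned for in-gel fluorescence.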
# [15] = molecular target: T3, Fatty-acid amide hydrolase 1 (Mus musculus); experiment: Inhibition of FAAH in FP-rhodamine-labelled mouse brain membrane at 0.4 to 10 uM preincubated for 30 mins followed by FP-rhodamine labelling measured after 30 mins by gel-based competitive ABPP assay; assay type: tissue-based; procedure, shortened: as §1
Compound,inhibition [1] [%],inhibition [2] [%],inhibition [3] [%],inhibition [4],inhibition [5],inhibition [6],inhibition [7] [%],inhibition [8] [%],inhibition [9],inhibition [10],inhibition [11],inhibition [12],inhibition [13],inhibition [14],inhibition [15]
NC(=O)c1ccc(-c2ccc(-c3cn(C(=O)N4CCCCC4c4ccccc4)nn3)cc2)cc1 (racemic),27,17,0,Active,Active,Active,–,–,–,–,–,–,–,–,–
O=C(O)c1cccc(-c2ccc(-c3cn(C(=O)N4CCCCC4CCc4ccccc4)nn3)cc2)c1 (racemic),94,33,4,–,–,Active,–,–,–,–,–,–,–,–,–
COc1ccccc1-c1ccc(-c2cn(C(=O)N3CCCCC3c3ccccc3)nn2)cc1 (racemic),82,–,–,–,–,Active,14,70,Active,Active,Active,–,–,–,–
O=C(N1CCCCC1Cc1ccccc1)n1cc(-c2ccc(-c3cccc(CO)c3)cc2)nn1 (racemic),91,–,–,–,–,–,37,91,–,Active,Active,–,–,–,–
COc1ccc(-c2ccc(-c3cn(C(=O)N4CCCCC4c4ccccc4)nn3)cc2)cc1 (racemic),30,–,–,–,–,Active,0,0,–,Active,Active,–,–,–,–
C#CCOCCCc1ccc(C2CCCCN2C(=O)n2cc(-c3ccc(-c4ccc(OC)cc4)cc3)nn2)cc1 (racemic),–,–,–,–,–,–,–,–,–,–,–,Active,Active,Active,Active
O=C(N1CCCCC1c1ccccc1)n1cc(-c2ccc(-c3ccccc3CO)cc2)nn1 (racemic),98,38,0,Active,Active,Active,–,–,–,–,–,–,–,–,–
COc1ccccc1-c1ccc(-c2cn(C(=O)N3CCCCC3Cc3ccccc3)nn2)cc1 (racemic),89,–,–,–,–,–,66,100,Active,Active,Active,–,–,–,–
O=C(c1ccc(-c2ccc(-c3cn(C(=O)N4CCCCC4Cc4ccccc4)nn3)cc2)cc1)N1CCCCC1 (racemic),79,–,–,–,–,–,15,58,–,Active,Active,–,–,–,–
O=C(c1ccc(-c2ccc(-c3cn(C(=O)N4CCCCC4c4ccccc4)nn3)cc2)cc1)N1CCCCC1 (racemic),94,35,0,Active,Active,–,–,–,–,–,–,–,–,–,–
O=C(N1CCCCC1c1ccccc1)n1cc(-c2ccc(-c3ccc(CO)cc3)cc2)nn1 (racemic),47,18,0,Active,Active,Active,–,–,–,–,–,–,–,–,–

# — ChEMBL document CHEMBL3259629, “Discovery and optimization of piperidyl-1,2,3-triazole ureas as potent, selective, and in vivo-active inhibitors of α/β-hydrolase domain containing 6 (ABHD6)” (J Med Chem, 2013)
